Assay results taken from ChEMBL document CHEMBL3585256, “Triphenylphosphonium Cations of the Diterpenoid Isosteviol: Synthesis and Antimitotic Activity in a Sea Urchin Embryo Model” (J Nat Prod, 2015).
pIC50: −log10 of the molar value. Calls of active or inactive are those of the source.

Columns and labels:
[1] = test system: Paracentrotus lividus; assay: Antimitotic activity against sea urichin L embryo model assessed as inhibition of skeletal spiculae growth by sea urichin embryo assay; format: functional
Method in brief: (§1)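 Hatched free-swimming blastulae (8−9 h postfertilization) exposed to compound and followed to four-arm pluteus (34−36 h). Scored for spicule growth inhibition or arrest at late gastrula. Gametes obtained by intracoelomic 0.5 M KCl; embryos grown in filtered seawater at room temperature with paddle stirring, monolayer up to 2000 embryos/mL. Stocks in DMSO diluted with EtOH, or in water.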

[2] = test system: Paracentrotus lividus; assay: Antimitotic activity against sea urichin L embryo model assessed as cleavage alteration after 2.5 to 5.5 hrs of fertilization by sea urichin embryo assay; format: functional
[3] = test system: Paracentrotus lividus; assay: Antimitotic activity against sea urichin L embryo model assessed as embryo spinning by sea urichin embryo assay; format: functional
[4] = test system: Paracentrotus lividus; assay: Antimitotic activity against sea urichin L embryo model assessed as full mitotic arrest by sea urichin embryo assay; format: functional
[5] = test system: Paracentrotus lividus; assay: Induction of mitotic spindle defects in sea urichin L embryo model assessed as aberrant mitotic spindles by conventional light microscopy; format: functional, organism-based
Method in brief: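 Eggs exposed 8−15 min postfertilization, incubated at 21 °C. Mitotic apparatus examined by light microscopy at 1 h (first cleavage anaphase) and 2.5 h postfertilization, scored for aberrant, multipolar or absent spindles.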

[6] = test system: Paracentrotus lividus; assay: Antimitotic activity against sea urichin L embryo model assessed as death of embryo at hatched blastula stage by sea urichin embryo assay; format: functional
[7] = test system: Paracentrotus lividus; assay: Antimitotic activity against sea urichin L embryo model assessed as late gastrula stage by sea urichin embryo assay; format: functional; method in brief: as §1
[8] = test system: Paracentrotus lividus; assay: Induction of mitotic spindle defects in sea urichin L embryo model assessed as complete blocked of spindle assembly at 50 nM by conventional light microscopy
[9] = test system: MOLT-4; assay: Cytotoxicity against human MOLT4 cells by MTT assay; format: functional; conditions: read-out: LD50 (the source's name)
[10] = test system: HL-60; assay: Cytotoxicity against human HL60 cells by MTT assay; format: functional, cell-based
[11] = test system: Paracentrotus lividus; assay: Toxicity in sea urichin L embryo assessed as development up to 4 uM; format: organism-based; conditions: in vivo
Method in brief: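 Fertilized eggs exposed 8−15 min postfertilization to 2-fold decreasing concentrations, with cleavage alteration or arrest scored at 2.5−5.5 h. Effective threshold concentration defined as the lowest giving 100% cleavage alteration and embryo death before hatching, with no effect at 2-fold lower. Final DMSO ≤0.05% and EtOH ≤1%. Run in duplicate.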

[12] = Cytotoxicity against human NUGC3 cells by MTT assay; format: functional; conditions: NUGC-3, read-out: LD50 (the source's name)
[13] = test system: BALL-1; assay: Cytotoxicity against human BALL-1 cells by MTT assay; format: functional; conditions: read-out: LD50 (the source's name)
[14] = test system: Paracentrotus lividus; assay: Induction of mitotic spindle defects in sea urichin L embryo model assessed as formation of aberrant mitotic spindles at 2 uM by conventional light microscopy

SMILES | EC [1] [µM] | EC [2] [µM] | EC [3] [µM] | EC [4] [µM] | Activity [5] | EC [6] [µM] | EC [7] [µM] | Activity [8] | CC50 [9] [µM] | pIC50 [10] | Activity [11] | CC50 [12] [µM] | CC50 [13] [µM] | Activity [14]
CC[N+](CC)(CC)CCOCCOCCOC(=O)[C@]1(C)CCC[C@@]2(C)[C@@H]3CC[C@@]4(C)C[C@]3(CC[C@@H]21)CC4=O.[Br-] | 40 | >100 | >100 | >100 | – | – | – | – | – | – | – | – | – | –
C[C@@]12CC[C@@H]3[C@@](CC[C@H]4[C@@]3(C)CCC[C@@]4(C)C(=O)OCCOCCOCC[P+](c3ccccc3)(c3ccccc3)c3ccccc3)(CC1=O)C2.[Br-] | – | 1 | >10 | 2 | Active | – | – | – | – | – | – | – | – | –
C[C@@]12CC[C@@H]3[C@@](CC[C@H]4[C@@]3(C)CCC[C@@]4(C)C(=O)OCCCCCCCC[P+](c3ccccc3)(c3ccccc3)c3ccccc3)(CC1=O)C2.[Br-] | – | 2 | >4 | >4 | Active | 0.5 | – | – | – | – | – | – | – | –
COC(=O)Nc1nc2cc(C(=O)c3cccs3)ccc2[nH]1 [NOCODAZOLE] | – | 0.005 | 0.1 | 0.1 | – | >0.5 | 0.02 | Active | – | – | – | – | – | –
C[C@@]12CC[C@@H]3[C@@](CC[C@H]4[C@@]3(C)CCC[C@@]4(C)C(=O)O)(CC1=O)C2 [ISOSTEVIOL] | – | >4 | >4 | >4 | – | – | – | – | 84 | 4.12 | Non-toxic | 167 | 87 | –
C[C@@]12CC[C@@H]3[C@@](CC[C@H]4[C@@]3(C)CCC[C@@]4(C)C(=O)OCCCCCC[P+](c3ccccc3)(c3ccccc3)c3ccccc3)(CC1=O)C2.[Br-] | – | 2 | >4 | >4 | Active | 1 | – | – | – | – | – | – | – | Active
CC(=O)O[C@H]1C(=O)[C@@]2(C)[C@H]([C@H](OC(=O)c3ccccc3)[C@]3(O)C[C@H](OC(=O)[C@H](O)[C@@H](NC(=O)c4ccccc4)c4ccccc4)C(C)=C1C3(C)C)[C@]1(OC(C)=O)CO[C@@H]1C[C@@H]2O [PACLITAXEL] | – | 0.5 | >10 | >10 | – | 2 | – | – | – | – | – | – | – | –
COc1cc([C@@H]2c3cc4c(cc3[C@@H](O[C@@H]3O[C@@H]5CO[C@@H](C)O[C@H]5[C@H](O)[C@H]3O)[C@H]3COC(=O)[C@H]23)OCO4)cc(OC)c1O [ETOPOSIDE] | 4 | 0.5 | >68 | >68 | – | 40 | – | – | – | – | – | – | – | –
C[C@@]12CC[C@@H]3[C@@](CC[C@H]4[C@@]3(C)CCC[C@@]4(C)C(=O)OCCC[P+](c3ccccc3)(c3ccccc3)c3ccccc3)(CC1=O)C2.[Br-] | – | 2 | >4 | >4 | Active | 4 | – | – | – | – | – | – | – | –
C[C@@]12CC[C@@H]3[C@@](CC[C@H]4[C@@]3(C)CCC[C@@]4(C)C(=O)OCCOCCOCCOCC[P+](c3ccccc3)(c3ccccc3)c3ccccc3)(CC1=O)C2.[Br-] | – | 1 | >10 | 2 | Active | – | – | – | – | – | – | – | – | –
C[C@@]12CC[C@@H]3[C@@](CC[C@H]4[C@@]3(C)CCC[C@@]4(C)C(=O)OCCOCCOCCOCCOCC[P+](c3ccccc3)(c3ccccc3)c3ccccc3)(CC1=O)C2.[Br-] | – | 1 | >10 | 4 | Active | – | – | – | – | – | – | – | – | –
CC[N+](CC)(CC)CCOCCOCCOCCOC(=O)[C@]1(C)CCC[C@@]2(C)[C@@H]3CC[C@@]4(C)C[C@]3(CC[C@@H]21)CC4=O.[Br-] | 100 | >100 | >100 | >100 | – | – | – | – | – | – | – | – | – | –
